Screens (PubChem)
In the library only some 9.8% were active in any assay of this set; here they are far more common.
PMI act satM6P: human PMI activators, high substrate, primary screen, biochemical, fluorescence intensity, near-saturating mannose 6-phosphate. 190,000 tested, 0.34% active. coupled PMI enzyme assay, resazurin fluorescence, 20 min; stronger effect = higher value; 1 = untreated enzyme, 0 = substrate-free blank. activation factor at 20 µM. Mannose-6-phosphate isomerase (Homo sapiens), P34949;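 active = activation factor of 2 or more at 20 µM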
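Material: human phosphomannose isomerase with PGI, G6PDH, diaphorase coupling enzymes / Reagent: Man-6-P substrate 1.0 mM / Dosing: single compound dose of 20 µM, 1% DMSO final / Incubation: enzyme reaction with compound 20 min at room temperature / Signal: resorufin fluorescence (Ex 544/Em 590 nm) from resazurin via diaphorase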
WT yeast gro inh: growth inhibition of WT strain, primary screen, mitochondrial fusion inhibitor project, WT and mutant strains, chemical genetic; inhibition, % at 10 µM; 190,000 tested, 2.1% active; mitochondrial fusion phenotypic screen; in the data active = inhibition above about 58%; tested in S. cerevisiae
Lmaj promast: Leishmania major promastigote growth inhibition, primary screen; 200,000 tested, 9% active; AID 1063, 2008; inhibition, % at 10 µM; Leishmania major promastigotes, resazurin fluorescence viability; in the data active = inhibition above about 50%;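 note: promastigotes grown with compound for 44 hours at 28 °C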
Rad51 HR inh: human RAD51 strand exchange inhibitors, primary screen, biochemical, fluorescence; hRad51 DNA strand exchange, fluorescence dequenching; 200,000 tested, 0.085% active; DNA repair protein RAD51 homolog 1 (Homo sapiens), Q06609; inhibition, % at 10 µM;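 active = inhibition above 40% at the single screening dose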;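 note: 0% = DMSO control wells and 100% = blanks with heterologous ssDNA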
Target sequence (Q06609 whole entry, looked up): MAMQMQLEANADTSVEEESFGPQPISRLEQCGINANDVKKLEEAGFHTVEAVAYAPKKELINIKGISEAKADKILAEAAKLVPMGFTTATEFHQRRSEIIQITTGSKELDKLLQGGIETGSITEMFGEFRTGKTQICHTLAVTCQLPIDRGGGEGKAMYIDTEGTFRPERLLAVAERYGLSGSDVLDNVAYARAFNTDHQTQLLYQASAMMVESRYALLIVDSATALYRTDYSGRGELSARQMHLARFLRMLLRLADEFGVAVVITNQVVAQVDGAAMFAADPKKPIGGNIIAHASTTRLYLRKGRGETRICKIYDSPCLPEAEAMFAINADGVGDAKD
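Material: Human Rad51 nucleoprotein filaments preassembled on unlabelled ssDNA | Also added: Labelled 47-mer dsDNA for strand exchange | Dosing: Single dose, 10 µM final compound | Schedule: 30-min compound preincubation and 15-min exchange, both room temperature | Technique: Fluorescence dequenching at 485/520 nm | Measure: Percent inhibition relative to plate controls and blanks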
PMI act: activators of human PMI, primary screen, biochemical, fluorescence intensity, near-Km mannose 6-phosphate | 190,000 tested, 0.005% active | purified human PMI, coupled resazurin fluorescence, 20 min; stronger effect = higher value; 1 = vehicle control, 0 substrate-free wells | activation factor at 20 µM | Mannose-6-phosphate isomerase (Homo sapiens), P34949;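 active = activation factor of 2 or more at 20 µM, relative to plate controls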
m-calpain inh: inhibitors of pig calpain II, primary screen, biochemical, fluorogenic peptide substrate, 1536-well; 220,000 tested, 0.37% active; purified calpain II, 30 min; inhibition, % at 16 µM;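 active = inhibition above about 50%, limit read from the data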
The depositor's hits bear a star.

Results for COc1ccccc1NS(=O)(=O)c1ccc(O)c(C(=O)OCC(=O)N2c3ccccc3CC2C)c1 (stereo not drawn) ?
PMI act satM6P: 1; WT yeast gro inh: 9; Lmaj promast: -2; Rad51 HR inh: 6; PMI act: 1; m-calpain inh: -89

How did S=C(NCC1CCCO1)Nc1ccccc1 (stereo not drawn) do in these assays?
PMI act satM6P: 1; WT yeast gro inh: 4; Lmaj promast: 11; Rad51 HR inh: -7; PMI act: 0.9; m-calpain inh: -13

What do the screens show for `Cc1ccc(C2(c3ccc(C)cc3)CC2C(=O)NCc2cccnc2)cc1` (stereo not drawn)?
PMI act satM6P: 1; WT yeast gro inh: -4; Lmaj promast: 20; Rad51 HR inh: -15; PMI act: 1; m-calpain inh: 21

How did O=C(Nc1ccc(S(=O)(=O)N2CCCC2)cc1)C1COc2ccccc2O1 (stereo not drawn) do in these assays?
PMI act satM6P: 1; WT yeast gro inh: 6; Lmaj promast: -2; Rad51 HR inh: -2; PMI act: 1; m-calpain inh: 26

Results for CCn1cc(CNCc2ccc(OCC(O)CN(C)Cc3ccccc3)cc2)cn1 (stereo not drawn) ?
PMI act satM6P: 1.1; WT yeast gro inh: -12; Lmaj promast: 88*; Rad51 HR inh: -8; PMI act: 1; m-calpain inh: 0

Results for COc1ccc(/C=C2\CCCC3C2=NN(C(=O)CSc2ncn[nH]2)C3c2ccc(OC)cc2)cc1 (stereo not drawn) ?
PMI act satM6P: 0.9; WT yeast gro inh: 36; Lmaj promast: 91*; Rad51 HR inh: 8; PMI act: 0.8; m-calpain inh: -89

What do the screens show for `CCC(C)c1ccccc1NC(=O)COC(=O)c1ccc2[nH]c3c(c2c1)CCCC3` (stereo not drawn)?
PMI act satM6P: 0.9; WT yeast gro inh: 62*; Lmaj promast: 35; Rad51 HR inh: -8; PMI act: 0.9; m-calpain inh: 14

Results for CSc1nnc(CCCCCCCCc2nnc(SC)o2)o1 ?
Rad51 HR inh: 6; m-calpain inh: 12

How did Cc1ccc(S(=O)(=O)N2CCOCC2)cc1C(=O)Nc1ccc(S(=O)(=O)Nc2nccs2)cc1 do in these assays?
PMI act satM6P: 0.9; WT yeast gro inh: 1; Lmaj promast: -5; Rad51 HR inh: -8; PMI act: 0.9; m-calpain inh: -43

Results for O=[N+]([O-])c1cccc(-c2ccc(/C=N/Nc3nc(N4CCCCC4)nc(N4CCCCC4)n3)o2)c1 ?
PMI act satM6P: 1; WT yeast gro inh: 50; Lmaj promast: 90*; PMI act: 1; m-calpain inh: -50

How did CCOC(=O)N1c2ccccc2Sc2ccccc21 do in these assays?
PMI act satM6P: 0.9; WT yeast gro inh: 3; Lmaj promast: 15; Rad51 HR inh: 4; PMI act: 0.9; m-calpain inh: 5

How did Clc1cccc(-c2nc(NCCCN3CCOCC3)c3ccccc3n2)c1 do in these assays?
PMI act satM6P: 1; WT yeast gro inh: 24; Lmaj promast: 80*; PMI act: 0.9; m-calpain inh: -6

Results for CCOC(=O)C1CCN(c2ncnc3c2[nH]c2cccc(OC)c23)CC1 ?
PMI act satM6P: 0.9; WT yeast gro inh: 17; Lmaj promast: 73*; Rad51 HR inh: -4; PMI act: 0.9; m-calpain inh: inactive

Results for CCOC(=O)C1=C(C)NC(=S)N(C(C)=O)C1c1ccc(OC)c(OC)c1 (stereo not drawn) ?
Rad51 HR inh: -4; m-calpain inh: 13

What do the screens show for `CCC(=O)NC(=S)NNC(=O)COc1ccc(Br)cc1`?
PMI act satM6P: 0.9; WT yeast gro inh: 24; Lmaj promast: 74*; Rad51 HR inh: 0; PMI act: 0.7; m-calpain inh: -28

Results for COc1cccc(NC(=S)N(CCc2c(C)[nH]c3ccc(C)cc23)Cc2cccs2)c1 ?
PMI act satM6P: 1; WT yeast gro inh: 21; Lmaj promast: 78*; PMI act: 1; m-calpain inh: -14

How did CCn1c(SCC(=O)c2cc(C)n(C)c2C)nnc1-c1ccccc1 do in these assays?
PMI act satM6P: 1; WT yeast gro inh: 7; Lmaj promast: 7; Rad51 HR inh: -7; PMI act: 1; m-calpain inh: -19

Results for CN1c2ccccc2C(C)(C)C12C=Nc1c(ccc3ccccc13)O2 (stereo not drawn) ?
PMI act satM6P: 0.5; WT yeast gro inh: 25; Lmaj promast: 5; Rad51 HR inh: 5; PMI act: 0.7; m-calpain inh: 11

What do the screens show for `O=C(/C=C/c1cccc([N+](=O)[O-])c1)N1CCN(S(=O)(=O)c2cccs2)CC1`?
PMI act satM6P: 1; WT yeast gro inh: 17; Lmaj promast: 66*; Rad51 HR inh: 2; PMI act: 1; m-calpain inh: 14

How did COc1ccc(CNC(=O)CCS(=O)(=O)Cc2cccc(Cl)c2)c(OC)c1 do in these assays?
PMI act satM6P: 1.1; WT yeast gro inh: 0; Lmaj promast: 4; Rad51 HR inh: -11; PMI act: 1; m-calpain inh: 25

What do the screens show for `Cc1ccc(NC(=O)CCCN2C(=S)NC(C)(C)CC2C)cc1` (stereo not drawn)?
PMI act satM6P: 1.1; WT yeast gro inh: -7; Lmaj promast: -4; Rad51 HR inh: -5; PMI act: 1.1; m-calpain inh: -11

How did CC(C)[C@H](NS(=O)(=O)c1cccc(Cl)c1)C(=O)OCC(=O)N1CCN(c2ccccc2)CC1 do in these assays?
PMI act satM6P: 2*; WT yeast gro inh: 5; Lmaj promast: 9; Rad51 HR inh: 2; PMI act: 1.4; m-calpain inh: -2

How did O=c1c2ccccc2c(-c2ccccc2)nn1Cc1c(Cl)cccc1Cl do in these assays?
PMI act satM6P: 0.8; WT yeast gro inh: 61*; Lmaj promast: 5; Rad51 HR inh: 0; PMI act: 0.8; m-calpain inh: -17

What do the screens show for `CCCCCCNC(=O)N[C@H](C(=O)NCCC[C@H]1CN2C(=NC[C@H]2C)N1CCC(c1ccccc1)c1ccccc1)C(C)O` (stereo partly drawn)?
m-calpain inh: -15

What do the screens show for `CCC(C(=O)NN1C(=O)c2ccccc2C1=O)c1ccccc1` (stereo not drawn)?
PMI act satM6P: 0.9; WT yeast gro inh: -14; Lmaj promast: 0; Rad51 HR inh: 5; PMI act: 0.9; m-calpain inh: -28

What do the screens show for `COc1cccc(CN(Cc2ccco2)C(c2ccc(F)cc2)c2nnnn2C(C)(C)C)c1` (stereo not drawn)?
PMI act satM6P: 1; WT yeast gro inh: 39; Lmaj promast: 58*; Rad51 HR inh: -12; PMI act: 1; m-calpain inh: 9

How did O=C(O)CCC(=O)NN1C(=O)c2ccccc2NC1c1ccc(F)cc1 (stereo not drawn) do in these assays?
Rad51 HR inh: -4; m-calpain inh: -293

What do the screens show for `COc1cc(/C=C/C(=O)c2ccc(Cl)s2)cc(OC)c1O`?
PMI act satM6P: 0.9; WT yeast gro inh: 14; Lmaj promast: 100*; Rad51 HR inh: 4; PMI act: 0.9; m-calpain inh: -22
